Measurements: ChEMBL document CHEMBL5532718, “Identification and Evaluation of Reversible Covalent Binders to Cys55 of Bfl-1 from a DNA-Encoded Chemical Library Screen” (ACS Med Chem Lett, 2024)

How the values were obtained:
Bcl-2-related protein A1 [1] = target: T1, Bcl-2-related protein A1 (Homo sapiens, UniProt Q16548); experiment: Inhibition of N-terminal His6-tagged recombinant human Bfl-1 (1 to 151 residues) expressed in Escherichia coli BL21-Gold (DE3) using HyLite Fluor 647-labeled BIM peptide as substrate incubated for 120 mins by TR-FRET assay
T1 sequence (Q16548 whole entry): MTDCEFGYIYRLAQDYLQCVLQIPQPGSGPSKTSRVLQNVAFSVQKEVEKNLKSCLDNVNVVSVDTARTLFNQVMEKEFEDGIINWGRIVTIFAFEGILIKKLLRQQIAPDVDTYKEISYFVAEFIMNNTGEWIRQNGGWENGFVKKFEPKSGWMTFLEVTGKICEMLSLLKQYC
Method in brief: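 Bfl-1 binding read as displacement of a labeled BIM peptide probe in a TR-FRET assay, reported as IC50 in μM.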

[2] = Lipophilicity, logD of compound in octanol/water at pH 7.4 by shake-flask method; format: physicochemical
[3] = target: Induced myeloid leukemia cell differentiation protein Mcl-1 (Homo sapiens, UniProt Q07820); experiment: Inhibition of Mcl-1 (unknown origin) incubated for 120 mins by TR-FRET assay
[4] = target: Apoptosis regulator Bcl-2 (Homo sapiens, UniProt P10415); experiment: Inhibition of Bcl-2 (unknown origin) incubated for 120 mins by TR-FRET assay
Bcl-2-like protein 1 = Bcl-2-like protein 1 (Homo sapiens, UniProt Q07817); experiment: Inhibition of Bcl-xl (unknown origin) incubated for 120 mins by TR-FRET assay
Bcl-2-related protein A1 [5] = target: T1, Bcl-2-related protein A1; experiment: Binding affinity of N-terminal His6-tagged recombinant human Bfl-1 (1 to 151 residues) expressed in Escherichia coli BL21-Gold (DE3) assessed as inhibition constant by MS analysis

Induced myeloid leukemia cell differentiation protein Mcl-1, sequence (Q07820 whole entry): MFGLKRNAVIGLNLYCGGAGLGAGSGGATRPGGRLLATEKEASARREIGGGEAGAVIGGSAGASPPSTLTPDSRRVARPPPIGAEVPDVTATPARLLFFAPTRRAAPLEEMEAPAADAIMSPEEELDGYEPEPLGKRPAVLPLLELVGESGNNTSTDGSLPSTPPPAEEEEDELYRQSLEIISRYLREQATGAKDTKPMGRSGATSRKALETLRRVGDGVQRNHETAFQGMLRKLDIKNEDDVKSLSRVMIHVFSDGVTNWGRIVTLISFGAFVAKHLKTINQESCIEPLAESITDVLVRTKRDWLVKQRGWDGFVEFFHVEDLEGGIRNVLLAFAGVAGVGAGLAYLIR
Apoptosis regulator Bcl-2, sequence (P10415 whole entry): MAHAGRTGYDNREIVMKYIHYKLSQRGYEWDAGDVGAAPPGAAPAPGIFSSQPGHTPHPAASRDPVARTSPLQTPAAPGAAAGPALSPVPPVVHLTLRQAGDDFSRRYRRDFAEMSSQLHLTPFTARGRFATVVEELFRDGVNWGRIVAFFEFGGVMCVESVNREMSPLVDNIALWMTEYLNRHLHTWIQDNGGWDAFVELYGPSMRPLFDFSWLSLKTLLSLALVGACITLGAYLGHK
Bcl-2-like protein 1, sequence (Q07817 whole entry, the tested form may be a part): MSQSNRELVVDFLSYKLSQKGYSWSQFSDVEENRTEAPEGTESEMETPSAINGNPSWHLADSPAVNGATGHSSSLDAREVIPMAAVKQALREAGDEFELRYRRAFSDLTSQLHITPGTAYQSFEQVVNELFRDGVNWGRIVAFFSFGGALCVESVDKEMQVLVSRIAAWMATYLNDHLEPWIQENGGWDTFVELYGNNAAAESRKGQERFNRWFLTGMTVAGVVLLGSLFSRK

| SMILES | IC50 (Bcl-2-related protein A1 [1]) [µM] | logD [2] | IC50 [3] [µM] | IC50 [4] [µM] | IC50 (Bcl-2-like protein 1) [µM] | Ki (Bcl-2-related protein A1 [5]) [µM] |
| --- | --- | --- | --- | --- | --- | --- |
| CP(C)(=O)c1ccccc1/C=C(\C#N)C(=O)NCCc1ccc(C(F)(F)F)cc1 | 23 | 2.7 | – | – | – | – |
| CP(C)(=O)c1ccccc1/C=C(\C#N)C(=O)NCCc1ccccc1 | > 100 | 1.7 | – | – | – | – |
| CN(C)C(=O)C(Cc1ccc(C(F)(F)F)cc1)NC(=O)/C(C#N)=C/c1ccccc1S(=O)(=O)N(C)C (racemic) | > 100 | 3.2 | – | – | – | – |
| CP(C)(=O)c1ccccc1/C=C(\C#N)C(=O)NCCc1ccc(Cl)c(Cl)c1 | 27 | 1.9 | – | – | – | – |
| CN(C)C(=O)[C@H](Cc1ccc(C(F)(F)F)cc1)NC(=O)/C(C#N)=C/c1ccccc1P(C)(C)=O | 29 | 2 | > 100 | > 100 | > 100 | 5.4 |
| CN(C)C(=O)[C@H](Cc1ccc(C(F)(F)F)cc1)NC(=O)/C(C#N)=C/c1ccc(P(C)(C)=O)cc1 | > 100 | 2.1 | – | – | – | – |
| CN(C)C(=O)[C@H](Cc1ccc(C(F)(F)F)cc1)NC(=O)/C(C#N)=C/c1ccccc1S(C)(=O)=O | > 100 | 2.6 | – | – | – | – |
| CN(C)C(=O)c1ccccc1/C=C(\C#N)C(=O)NC(Cc1ccc(C(F)(F)F)cc1)C(=O)N(C)C (racemic) | > 100 | 2.2 | – | – | – | – |
| CP(C)(=O)c1ccccc1/C=C(\C#N)C(=O)NCC1(c2ccc(C(F)(F)F)cc2)CC1 | 4.3 | 3 | – | – | – | – |
| CN(C)C(=O)[C@H](Cc1ccc(C(F)(F)F)cc1)NC(=O)/C(C#N)=C/c1cccc(P(C)(C)=O)c1 | > 100 | 2.2 | – | – | – | – |
| CN(C)C(=O)[C@@H](Cc1ccc(C(F)(F)F)cc1)NC(=O)/C(C#N)=C/c1ccccc1P(C)(C)=O | > 100 | 2.1 | – | – | – | – |
| CN(C)C(=O)[C@H](Cc1ccc(C(F)(F)F)cc1)NC(=O)/C(C#N)=C/c1ccccc1 | > 100 | 3.9 | – | – | – | – |
| CP(C)(=O)c1ccccc1/C=C(\C#N)C(=O)NCC1(c2ccccc2)CC1 | 50 | 2 | – | – | – | – |
| CP(C)(=O)c1ccccc1/C=C(\C#N)C(=O)NCCc1ccc(Cl)cc1 | 54 | 2.3 | – | – | – | – |
